Experimental data published in paper PMC7126328 (Bioorganic & Medicinal Chemistry, 2013).
Several values for one entry are separate records, joined by “and”; a condition that tells them apart may be missing. Equal entries are not always repeated.

Key:
[1] = MTT cell viability assay, U-937; assay type: cell-based; conditions: human, U-937 cells (monocytes)
How it was run: (§1)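 Test compound, dissolved in DMSO, was added and cells were cultured for 72 h (37 °C, 5% CO2), three wells per concentration, with untreated cells as control. Then 1% MTT was added for 4 h, DMSO added and mixed 15 min, and OD read at 570 nm.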

[2] = MTT cell viability assay, MT-4; assay type: cell-based; conditions: human, MT-4 cells
How it was run: as §1

[3] = system: E. coli/pRAC-gfp; conditions: for Toxic and mutagenic effects on indicator cells E. coli/pRAC-gfp (in words): 150 μM; for The value of the fluorescence of GFP synthesized in biosensor cells, Biosensor E. coli/pRAC-gfp: 150 μM compound in culture medium, 1.5 h
[4] = system: E. coli/pET36b-gfp; conditions: for Toxic and mutagenic effects on indicator cells E. coli/pET36b-gfp (in words): 150 μM; for The value of the fluorescence of GFP synthesized in biosensor cells, Biosensor E. coli/pET36b-gfp: 150 μM compound in culture medium, IPTG 1 mM
[5] = system: MDCK cells; conditions: 48 h, MTT
[6] = system: E. coli/pRAC-gfp; assay: microbe, parasite or virus in culture; conditions: Escherichia coli, read-out: Inhibition/induction of the synthesis of the reporter protein GFP, E. coli/pRAC-gfp
[7] = system: E. coli/pET36b-gfp; assay: microbe, parasite or virus in culture; conditions: Escherichia coli, read-out: Inhibition/induction of the synthesis of the reporter protein GFP, E. coli/pET36b-gfp

CC[N+](CC)(CCCCCCCC[N+](CC)(CC)CC/N=C1\C[C@H]2CC[C@]1(C)C2(C)C)CC/N=C1\C[C@H]2CC[C@]1(C)C2(C)C [Compound 3c, N^1,N^1,N^8,N^8-Tetraethyl-N^1,N^8-bis(2-((E)-((1R,4R)-1,7,7-trimethylbicyclo[2.2.1]heptan-2-ylideneamino)ethyl)octane-1,8-diaminium bromide]
IC50 at 72 h [1]: 67.2 ± 5.9 µM
IC50 at 72 h [2]: 69.8 ± 2.7 µM

CC[N+](CC)(CCCCCCCCCC[N+](CC)(CC)CC/N=C1\C[C@H]2CC[C@]1(C)C2(C)C)CC/N=C1\C[C@H]2CC[C@]1(C)C2(C)C [Compound 3e, N^1,N^1,N^10,N^10-Tetraethyl-N^1,N^10-bis(2-((E)-((1R,4R)-1,7,7-trimethylbicyclo[2.2.1]heptan-2-ylidene)amino)ethyl)decane-1,10-diaminium bromide]
IC50 at 72 h [1]: 53.6 ± 2.2 µM
IC50 at 72 h [2]: 66.1 ± 4.4 µM
Toxic and mutagenic effects on indicator cells E. coli/pRAC-gfp (in words) [3]: highly toxic
The value of the fluorescence of GFP synthesized in biosensor cells, Biosensor E. coli/pRAC-gfp [3]: 56.9 ± 3.1 conventional units
Toxic and mutagenic effects on indicator cells E. coli/pET36b-gfp (in words) [4]: highly toxic
The value of the fluorescence of GFP synthesized in biosensor cells, Biosensor E. coli/pET36b-gfp [4]: 110.7 ± 7.2 conventional units

CC[N+](CC)(CCCCCC[N+](CC)(CC)CC/N=C1\C[C@H]2CC[C@]1(C)C2(C)C)CC/N=C1\C[C@H]2CC[C@]1(C)C2(C)C [Compound 3b, N^1,N^1,N^6,N^6-Tetraethyl-N^1,N^6-bis(2-((E)-((1R,4R)-1,7,7-trimethylbicyclo[2.2.1]heptan-2-ylidene)amino)ethyl)hexane-1,6-diaminium bromide]
IC50 at 72 h [2]: 48.3 ± 3.2 µM
CTD50, cytotoxic concentration; the concentration leading to 50% death of cells [5]: 1712 µM and 1712.3 ± 169.8 µM
Toxic and mutagenic effects on indicator cells E. coli/pRAC-gfp (in words) [3]: neither toxic nor mutagenic effects
The value of the fluorescence of GFP synthesized in biosensor cells, Biosensor E. coli/pRAC-gfp [3]: 186.2 ± 22.9 conventional units
Toxic and mutagenic effects on indicator cells E. coli/pET36b-gfp (in words) [4]: neither toxic nor mutagenic effects
The value of the fluorescence of GFP synthesized in biosensor cells, Biosensor E. coli/pET36b-gfp [4]: 495.5 ± 15.2 conventional units
inhibition at 150 µM [6]: < 20%
inhibition at 150 µM [7]: < 20%

CC[N+](C)(CC)CC/N=C1\C[C@H]2CC[C@]1(C)C2(C)C [Compound 4a, N,N-Diethyl-N-methyl-2-((E)-((1R,4R)-1,7,7-trimethylbicyclo[2.2.1]heptan-2-ylidene)amino)ethanaminium iodide]
IC50 at 72 h [1]: 58.6 ± 4.6 µM
IC50 at 72 h [2]: > 100 µM
The value of the fluorescence of GFP synthesized in biosensor cells, Biosensor E. coli/pRAC-gfp [3]: 189.21 ± 17.7 conventional units
The value of the fluorescence of GFP synthesized in biosensor cells, Biosensor E. coli/pET36b-gfp [4]: 535.72 ± 307 conventional units
inhibition at 150 µM [6]: < 20%
inhibition at 150 µM [7]: < 20%

CC[N+](CC)(CCCCCCCCCCCC[N+](CC)(CC)CC/N=C1\C[C@H]2CC[C@]1(C)C2(C)C)CC/N=C1\C[C@H]2CC[C@]1(C)C2(C)C [Compound 3f, N^1,N^1,N^12,N^12-Tetraethyl-N^1,N^12-bis(2-((E)-((1R,4R)-1,7,7-trimethylbicyclo[2.2.1]heptan-2-ylidene)amino)ethyl)dodecane-1,12-diaminium bromide]
IC50 at 72 h [1]: 15.9 ± 1.1 µM
IC50 at 72 h [2]: 40.4 ± 3.9 µM
Toxic and mutagenic effects on indicator cells E. coli/pRAC-gfp (in words) [3]: highly toxic
The value of the fluorescence of GFP synthesized in biosensor cells, Biosensor E. coli/pRAC-gfp [3]: 49.3 ± 2.1 conventional units
Toxic and mutagenic effects on indicator cells E. coli/pET36b-gfp (in words) [4]: highly toxic
The value of the fluorescence of GFP synthesized in biosensor cells, Biosensor E. coli/pET36b-gfp [4]: 51.3 ± 4.6 conventional units

CC[N+](CC)(CC/N=C1\C[C@H]2CC[C@]1(C)C2(C)C)Cc1ccc(C[N+](CC)(CC)CC/N=C2\C[C@H]3CC[C@]2(C)C3(C)C)cc1 [Compound 3g, (R,R,E)-N,N′-(1,4-Phenylenebis(methylene))bis(N,N-diethyl-2-((E)-((1R,4R)-1,7,7-trimethylbicyclo[2.2.1]heptan-2-ylidene)amino)ethanaminium) bromide]
IC50 at 72 h [1]: 54.9 ± 2.6 µM
IC50 at 72 h [2]: 40.5 ± 3 µM
Toxic and mutagenic effects on indicator cells E. coli/pRAC-gfp (in words) [3]: neither toxic nor mutagenic effects
The value of the fluorescence of GFP synthesized in biosensor cells, Biosensor E. coli/pRAC-gfp [3]: 170.87 ± 8.9 conventional units
Toxic and mutagenic effects on indicator cells E. coli/pET36b-gfp (in words) [4]: neither toxic nor mutagenic effects
The value of the fluorescence of GFP synthesized in biosensor cells, Biosensor E. coli/pET36b-gfp [4]: 466.46 ± 4.1 conventional units
inhibition at 150 µM [6]: < 20%
inhibition at 150 µM [7]: < 20%

CC[N+](CC)(CC)CC/N=C1\C[C@H]2CC[C@]1(C)C2(C)C [Compound 4b, N,N,N-Triethyl-2-((E)-((1R,4R)-1,7,7-trimethylbicyclo[2.2.1]heptan-2-ylidene)amino)ethanaminium bromide]
IC50 at 72 h [1]: > 100 µM
IC50 at 72 h [2]: > 100 µM
Toxic and mutagenic effects on indicator cells E. coli/pRAC-gfp (in words) [3]: neither toxic nor mutagenic effects
The value of the fluorescence of GFP synthesized in biosensor cells, Biosensor E. coli/pRAC-gfp [3]: 176.9 ± 16.9 conventional units
Toxic and mutagenic effects on indicator cells E. coli/pET36b-gfp (in words) [4]: neither toxic nor mutagenic effects
The value of the fluorescence of GFP synthesized in biosensor cells, Biosensor E. coli/pET36b-gfp [4]: 547.9 ± 40.8 conventional units
inhibition at 150 µM [6]: < 20%
inhibition at 150 µM [7]: < 20%

CC[N+](CC)(CCCCCCCC[N+](CC)(CC)CC/N=C1\C[C@H]2CC[C@]1(C)C2(C)C)CC/N=C1\C[C@H]2CC[C@]1(C)C2(C)C [Compound 3c]
CTD50, cytotoxic concentration; the concentration leading to 50% death of cells [5]: 552.5 ± 49.1 µM
Toxic and mutagenic effects on indicator cells E. coli/pRAC-gfp (in words) [3]: highly toxic
The value of the fluorescence of GFP synthesized in biosensor cells, Biosensor E. coli/pRAC-gfp [3]: 81.7 ± 3.6 conventional units
Toxic and mutagenic effects on indicator cells E. coli/pET36b-gfp (in words) [4]: highly toxic
The value of the fluorescence of GFP synthesized in biosensor cells, Biosensor E. coli/pET36b-gfp [4]: 165.5 ± 8.1 conventional units

CC[N+](CC)(CCCCC[N+](CC)(CC)CC/N=C1\C[C@H]2CC[C@]1(C)C2(C)C)CC/N=C1\C[C@H]2CC[C@]1(C)C2(C)C [Compound 3a, N^1,N^1,N^5,N^5-Tetraethyl-N^1,N^5-bis(2-((E)-((1R,4R)-1,7,7-trimethylbicyclo[2.2.1]heptan-2-ylidene)amino)ethyl)pentane-1,5-diaminium bromide]
IC50 at 72 h [1]: 95.8 ± 5.6 µM
IC50 at 72 h [2]: 57.5 ± 3.8 µM
Toxic and mutagenic effects on indicator cells E. coli/pRAC-gfp (in words) [3]: neither toxic nor mutagenic effects
The value of the fluorescence of GFP synthesized in biosensor cells, Biosensor E. coli/pRAC-gfp [3]: 168.9 ± 13.5 conventional units
Toxic and mutagenic effects on indicator cells E. coli/pET36b-gfp (in words) [4]: neither toxic nor mutagenic effects
The value of the fluorescence of GFP synthesized in biosensor cells, Biosensor E. coli/pET36b-gfp [4]: 546.9 ± 65.6 conventional units
inhibition at 150 µM [6]: < 20%
inhibition at 150 µM [7]: < 20%

CC[N+](CC)(CCCCCCCCC[N+](CC)(CC)CC/N=C1\C[C@H]2CC[C@]1(C)C2(C)C)CC/N=C1\C[C@H]2CC[C@]1(C)C2(C)C [Compound 3d, N^1,N^1,N^9,N^9-Tetraethyl-N^1,N^9-bis(2-((E)-((1R,4R)-1,7,7-trimethylbicyclo[2.2.1]heptan-2-ylidene)amino)ethyl)nonane-1,9-diaminium bromide]
IC50 at 72 h [1]: 58.6 ± 3.4 µM
IC50 at 72 h [2]: 66 ± 5.3 µM
Toxic and mutagenic effects on indicator cells E. coli/pRAC-gfp (in words) [3]: highly toxic
The value of the fluorescence of GFP synthesized in biosensor cells, Biosensor E. coli/pRAC-gfp [3]: 95.9 ± 4.3 conventional units
Toxic and mutagenic effects on indicator cells E. coli/pET36b-gfp (in words) [4]: highly toxic
The value of the fluorescence of GFP synthesized in biosensor cells, Biosensor E. coli/pET36b-gfp [4]: 172.3 ± 6.2 conventional units

CCN(CC)CC/N=C1\C[C@H]2CC[C@]1(C)C2(C)C [Compound 2, (E)-N^1,N^1-Diethyl-N^2-((1R,4R)-1,7,7-trimethylbicyclo[2.2.1]heptan-2-ylidene)ethane-1,2-diamine]
Toxic and mutagenic effects on indicator cells E. coli/pRAC-gfp (in words) [3]: neither toxic nor mutagenic effects
The value of the fluorescence of GFP synthesized in biosensor cells, Biosensor E. coli/pRAC-gfp [3]: 171.4 ± 14.5 conventional units
Toxic and mutagenic effects on indicator cells E. coli/pET36b-gfp (in words) [4]: neither toxic nor mutagenic effects
The value of the fluorescence of GFP synthesized in biosensor cells, Biosensor E. coli/pET36b-gfp [4]: 512.7 ± 32.4 conventional units
inhibition at 150 µM [6]: < 20%
inhibition at 150 µM [7]: < 20%
